Source: ChEMBL document CHEMBL4043285 (J Med Chem, 2018)

Columns and labels:
[1] = target: T1, Receptor-interacting serine/threonine-protein kinase 1 (Mus musculus) (UniProt Q60855); experiment: Inhibition of RIPK1 in mouse L929sA cells transfected with human Fas assessed as inhibition in TNF-induced necroptosis at 3 uM pretreated for 24 hrs followed by TNF and zVAD.fmk addition measured after 3 hrs by Hoechst 33342/propidium iodide staining-based assay relative to control; type: cell-based
T1 sequence (whole entry): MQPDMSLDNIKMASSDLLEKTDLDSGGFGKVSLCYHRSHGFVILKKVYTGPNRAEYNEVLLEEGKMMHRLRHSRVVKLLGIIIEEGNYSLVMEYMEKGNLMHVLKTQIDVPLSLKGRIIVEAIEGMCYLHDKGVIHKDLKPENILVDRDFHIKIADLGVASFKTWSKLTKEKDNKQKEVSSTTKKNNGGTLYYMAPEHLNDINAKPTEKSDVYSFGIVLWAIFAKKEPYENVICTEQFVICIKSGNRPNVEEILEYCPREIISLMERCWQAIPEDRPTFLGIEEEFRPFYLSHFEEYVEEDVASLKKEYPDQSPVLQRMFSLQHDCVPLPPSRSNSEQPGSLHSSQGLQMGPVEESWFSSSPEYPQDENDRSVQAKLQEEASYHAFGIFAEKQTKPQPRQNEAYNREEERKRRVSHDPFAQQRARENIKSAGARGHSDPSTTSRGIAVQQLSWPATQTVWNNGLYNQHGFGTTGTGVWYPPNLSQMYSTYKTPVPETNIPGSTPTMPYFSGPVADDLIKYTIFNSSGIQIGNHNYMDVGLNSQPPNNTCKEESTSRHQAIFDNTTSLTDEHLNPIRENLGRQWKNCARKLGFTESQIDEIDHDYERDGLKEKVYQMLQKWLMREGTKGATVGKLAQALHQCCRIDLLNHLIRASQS

[2] = target: T1, Receptor-interacting serine/threonine-protein kinase 1 (Mus musculus); experiment: Inhibition of RIPK1 in mouse L929sA cells transfected with human Fas assessed as inhibition in TNF-induced necroptosis at 3 uM pretreated for 0.5 hrs followed by TNF and zVAD.fmk addition measured after 3 hrs by Hoechst 33342/propidium iodide staining-based assay relative to control; type: cell-based
[3] = system: Aurk (Aurora kinase); experiment: Inhibition of Aurk in mouse L929sA cells transfected with human Fas assessed as increase in nuclear area at 3 uM after 24 hrs in presence of TNF by Hoechst 33342 staining-based microscopic assay relative to control; type: cell-based
[4] = Inhibition of Aurk mouse L929sA cells transfected with human Fas assessed as increase in nuclear area after 24 hrs in presence of TNF by Hoechst 33342 staining-based microscopic assay
Procedure, shortened: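 L929sAhFAS cells treated with compound; mean nuclear area is measured and fitted as a sigmoidal dose–response curve.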

[5] = Inhibition of Aurk mouse L929sA cells transfected with human Fas assessed as reduction in cell growth after 24 hrs in presence of TNF by Hoechst 33342 staining-based microscopic assay
Procedure, shortened: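 L929sAhFAS cells exposed to compound; total cell number is counted after 24 h. IC50 is fitted from a dose–response curve of cell growth.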

[6] = system: Aurk (Aurora kinase); experiment: Inhibition of Aurk in mouse L929sA cells transfected with human Fas assessed as reduction in cell growth at 3 uM after 24 hrs in presence of TNF by Hoechst 33342 staining-based microscopic assay relative to control

Row | Compound | inhibition at 24 h, 3 µM [3] [%] | IC50 [4] [nM] | inhibition [1] [%] | inhibition [2] [%] | IC50 [5] [nM] | inhibition at 24 h, 3 µM [6] [%]
1 | Cc1[nH]nc(Nc2cc(N3CCOCC3)nc(Nc3ccc(NC(=O)C4CC4)cc3)n2)c1C | < 50 | > 3000 | < 50 | < 50 | > 3000 | < 50
2 | Cc1[nH]nc(Nc2nc(Sc3ccc(NC(=O)C4CCCCC4)cc3)nc(N3CCN(C)CC3)n2)c1C | < 50 | > 3000 | < 50 | < 50 | > 3000 | < 50
3 | Cc1cc(Nc2nc(Sc3ccc(NC(=O)C4CC4)cc3)nc(N3CCCCC3)n2)n[nH]1 | < 50 | > 3000 | < 50 | < 50 | > 3000 | < 50
4 | Cc1cc(Nc2cc(N3CCN(C)CC3)nc(Sc3ccc(NC(=O)C4CCCCC4)cc3)n2)n[nH]1 | < 50 | > 3000 | < 50 | < 50 | < 600 | –
5 | Cc1[nH]nc(Nc2cc(N3CCOCC3)nc(Nc3ccc(NC(=O)C4CCCCC4)cc3)n2)c1C | < 50 | > 3000 | < 50 | < 50 | > 3000 | < 50
6 | Cc1[nH]nc(Nc2nc(Nc3ccc(NC(=O)C4CCCCC4)cc3)nc(N3CCN(C)CC3)n2)c1C | < 50 | > 3000 | < 50 | < 50 | > 3000 | < 50
7 | Cc1[nH]nc(Nc2nc(Sc3ccc(NC(=O)C4CCCCC4)cc3)nc(N3CCOCC3)n2)c1C | < 50 | > 3000 | < 50 | < 50 | > 3000 | < 50
8 | Cc1[nH]nc(Nc2cc(N3CCN(C)CC3)nc(Nc3ccc(NC(=O)C4CCCCC4)cc3)n2)c1C | < 50 | > 3000 | < 50 | < 50 | > 3000 | < 50
9 | Cc1cc(Nc2nc(Nc3ccc(NC(=O)C4CCCCC4)cc3)nc(N3CCOCC3)n2)n[nH]1 | < 50 | > 3000 | < 50 | < 50 | 2300 | –
10 | Cc1[nH]nc(Nc2nc(Nc3ccc(NC(=O)C4CC4)cc3)nc(N3CCOCC3)n2)c1C | < 50 | > 3000 | < 50 | < 50 | > 3000 | < 50
11 | Cc1cc(Nc2cc(N3CCN(C)CC3)nc(Nc3ccc(NC(=O)C4CCCCC4)cc3)n2)n[nH]1 | < 50 | > 3000 | – | – | > 3000 | < 50
12 | Cc1cc(Nc2nc(Sc3ccc(NC(=O)C4CCCCC4)cc3)nc(N3CCOCC3)n2)n[nH]1 | < 50 | > 3000 | – | < 50 | 2170 | –
13 | Cc1cc(Nc2nc(Nc3ccc(NC(=O)C4CCCCC4)cc3)nc(N3CCCCC3)n2)n[nH]1 | < 50 | > 3000 | < 50 | < 50 | > 3000 | < 50
14 | Cc1cc(Nc2nc(Sc3ccc(NC(=O)C4CC4)cc3)nc(N3CCOCC3)n2)n[nH]1 | < 50 | > 3000 | – | – | > 3000 | < 50
15 | Cc1cc(Nc2cc(N3CCCCC3)nc(Nc3ccc(NC(=O)C4CCCCC4)cc3)n2)n[nH]1 | < 50 | > 3000 | – | < 50 | > 3000 | < 50

More lines, main results first:

Row | inhibition at 24 h, 3 µM [3] [%] | IC50 [4] [nM] | Compound | inhibition [1] [%] | inhibition [2] [%] | IC50 [5] [nM] | inhibition at 24 h, 3 µM [6] [%]
16 | < 50 | > 3000 | Cc1[nH]nc(Nc2cc(N3CCCCC3)nc(Nc3ccc(NC(=O)C4CCCCC4)cc3)n2)c1C | < 50 | < 50 | > 3000 | < 50
17 | < 50 | > 3000 | Cc1[nH]nc(Nc2nc(Sc3ccc(NC(=O)C4CC4)cc3)nc(N3CCN(C)CC3)n2)c1C | < 50 | < 50 | > 3000 | < 50
18 | < 50 | > 3000 | Cc1[nH]nc(Nc2nc(Sc3ccc(NC(=O)C4CC4)cc3)nc(N3CCOCC3)n2)c1C | < 50 | < 50 | > 3000 | < 50
19 | < 50 | > 3000 | Cc1[nH]nc(Nc2nc(Sc3ccc(NC(=O)C4CC4)cc3)nc(N3CCCCC3)n2)c1C | < 50 | < 50 | > 3000 | < 50
20 | < 50 | > 3000 | Cc1cc(Nc2cc(N3CCOCC3)nc(Nc3ccc(NC(=O)C4CCCCC4)cc3)n2)n[nH]1 | – | – | 2250 | –
21 | < 50 | > 3000 | Cc1cc(Nc2cc(N3CCCCC3)nc(Sc3ccc(NC(=O)C4CCCCC4)cc3)n2)n[nH]1 | – | – | 813 | –
22 | – | 1040 | Cc1cc(Nc2cc(N3CCOCC3)nc(Sc3ccc(NC(=O)C4CC4)cc3)n2)n[nH]1 | – | – | 1000 | –
23 | – | 1000 | Cc1cc(Nc2cc(N3CCCCC3)nc(Sc3ccc(NC(=O)C4CC4)cc3)n2)n[nH]1 | – | – | 1320 | –
24 | < 50 | > 3000 | Cc1cc(Nc2nc(Nc3ccc(NC(=O)C4CC4)cc3)nc(N3CCN(C)CC3)n2)n[nH]1 | < 50 | < 50 | > 3000 | < 50
25 | – | < 600 | Cc1cc(Nc2cc(N3CCOCC3)nc(Sc3ccc(NC(=O)C4CCCCC4)cc3)n2)n[nH]1 | – | – | 214 | –
26 | < 50 | > 3000 | CCN1CCN(c2cc(Nc3n[nH]c(C)c3C)nc(Sc3ccc(NC(=O)C4CC4)cc3)n2)CC1 | < 50 | < 50 | > 3000 | < 50
27 | < 50 | > 3000 | Cc1cc(Nc2nc(Nc3ccc(NC(=O)C4CCCCC4)cc3)nc(N3CCN(C)CC3)n2)n[nH]1 | < 50 | < 50 | > 3000 | < 50
28 | < 50 | > 3000 | Cc1cc(Nc2nc(Sc3ccc(NC(=O)C4CCCCC4)cc3)nc(N3CCCCC3)n2)n[nH]1 | < 50 | < 50 | > 3000 | < 50
29 | < 50 | > 3000 | Cc1[nH]nc(Nc2nc(Nc3ccc(NC(=O)C4CC4)cc3)nc(N3CCCCC3)n2)c1C | < 50 | < 50 | > 3000 | < 50
30 | < 50 | > 3000 | Cc1[nH]nc(Nc2nc(Sc3ccc(NC(=O)C4CCCCC4)cc3)nc(N3CCCCC3)n2)c1C | < 50 | < 50 | > 3000 | < 50
31 | < 50 | > 3000 | Cc1cc(Nc2nc(Nc3ccc(NC(=O)C4CC4)cc3)nc(N3CCOCC3)n2)n[nH]1 | – | – | > 3000 | < 50
32 | – | 800 | Cc1cc(Nc2nc(Sc3ccc(NC(=O)C4CC4)cc3)nc(N3CCN(C)CC3)n2)n[nH]1 | – | < 50 | 440 | –
